{"source": "ChEMBL document CHEMBL1833957", "about": "“P1-substituted symmetry-based human immunodeficiency virus protease inhibitors with potent antiviral activity against drug-resistant viruses” (J Med Chem, 2011)", "key": {"[1]": {"test": "Oral bioavailability in rat at 5 mg/kg", "type": "ADME, organism-based", "conditions": "in vivo"}, "[2]": {"test_system": "Human immunodeficiency virus 1", "test": "(§1) Antiviral activity against HIV1 isolate 1 harboring protease L10I, E35D, N37D, M46I, I54V, G57R, L63P, A71V, T74P, I84V, L90M, I93L mutant infected in human MT4 cells assessed as inhibition of virus-induced cell death after 5 days by MTT assay relative to wild type HIV1 pNL4-3", "type": "functional"}, "[3]": {"test": "Cmax in rat at 5 mg/kg, po", "type": "ADME, organism-based", "design": "dose 5 mg/kg, route oral", "conditions": "in vivo", "procedure,_shortened": "(§2)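 Rats given a single 5 mg/kg oral dose with no ritonavir. Plasma Cmax is reported in μg/mL and AUC in μg h/mL.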"}, "[4]": {"test": "Metabolic stability in human liver microsomes assessed as disappearance of the compound after 20 mins", "type": "ADME, Microsome", "conditions": "read-out: Drug metabolism"}, "[5]": {"test": "AUC in rat at 5 mg/kg, po", "type": "ADME, organism-based", "design": "dose 5 mg/kg, route oral", "conditions": "plasma", "procedure,_shortened": "as §2"}, "[6]": {"test": "Permeability of the compound", "type": "ADME", "conditions": "not told; read-out: permeability"}, "[7]": {"test_system": "Human immunodeficiency virus 1", "test": "Antiviral activity against wild type HIV1 pNL4-3 infected in human MT4 cells assessed as inhibition of virus-induced cell death after 5 days by MTT assay", "type": "functional, organism-based", "conditions": "Human immunodeficiency virus 1, pNL4-3, MT4, 120 h", "procedure,_shortened": "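EC50 measured against wild-type virus in MT-4 cells, with no human serum added.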"}, "[8]": {"test_system": "Human immunodeficiency virus 1", "test": "as §1, with “HIV1” for “HIV1 isolate 1”, “I13V, G16A, Q18H, L33F,” for “E35D,”, “G57R, Q61H,I62V,” for “G57R,”, “A71L, I72T, L76V, V77I, V82A, N88G,” for “A71V, T74P, I84V,”", "type": "functional"}, "[9]": {"test_system": "Human immunodeficiency virus 1", "test": "Antiviral activity against HIV1 A17 harboring protease L10F, V32I, M46I, I47V, Q58E and I84V mutant infected in human MT4 cells assessed as inhibition of virus-induced cell death after 5 days by MTT assay relative to wild type HIV1 pNL4-3", "type": "functional"}, "[10]": {"test_system": "Human immunodeficiency virus 1", "test": "Antiviral activity against wild type HIV1 pNL4-3 infected in human MT4 cells assessed as inhibition of virus-induced cell death after 5 days by MTT assay in presence of 50% human serum", "type": "functional, organism-based", "conditions": "Human immunodeficiency virus 1, pNL4-3, MT4, 120 h"}, "[11]": {"test_system": "Human immunodeficiency virus 1", "test": "Antiviral activity against HIV1 B26 harboring protease L33F, K45I, M46I, I50V, A71V and V82F mutant infected in human MT4 cells assessed as inhibition of virus-induced cell death after 5 days by MTT assay relative to wild type HIV1 pNL4-3", "type": "functional"}, "[12]": {"test": "Aqueous solubility of the compound", "type": "physicochemical", "conditions": "buffer"}}}
{"smiles": "COC(=O)N[C@H](C(=O)N[C@@H](Cc1ccccc1)C[C@H](O)[C@H](Cc1ccc(-c2cncc(F)c2)cc1)NC(=O)[C@@H](NC(=O)OC)C(C)(C)C)C(C)(C)C", "values": [{"measurement": "bioavailability", "setting": "[1]", "value": 13, "unit": "%"}, {"measurement": "fold change (FC)", "setting": "[2]", "value": 38}, {"measurement": "Cmax", "setting": "[3]", "value": 110, "unit": "ng/mL"}, {"measurement": "metabolised at 20 min", "setting": "[4]", "value": 40, "unit": "%"}, {"measurement": "AUC", "setting": "[5]", "value": 160, "unit": "ng·h/mL"}, {"measurement": "Papp", "setting": "[6]", "value": 7.3, "unit": "×10⁻⁶ cm/s"}, {"measurement": "EC50", "setting": "[7]", "value": 4, "unit": "nM"}, {"measurement": "fold change (FC)", "setting": "[8]", "value": 2}, {"measurement": "fold change (FC)", "setting": "[9]", "value": 3}, {"measurement": "EC50", "setting": "[10]", "value": 24, "unit": "nM"}, {"measurement": "fold change (FC)", "setting": "[11]", "value": 3}, {"measurement": "solubility", "setting": "[12]", "value": 10.4, "unit": "µM"}]}
